Reference: article PMC3947748 (Journal of biomolecular screening, 2010)
Read-outs that look alike come from different tables or passages of the source.

Assays:
[1] = molecular target: T1, Nek2 (Homo sapiens, UniProt P51955); experiment: FlashPlate radiometric proximity assay of Nek2 kinase activity; type: biochemical
T1 sequence (P51955 1-445): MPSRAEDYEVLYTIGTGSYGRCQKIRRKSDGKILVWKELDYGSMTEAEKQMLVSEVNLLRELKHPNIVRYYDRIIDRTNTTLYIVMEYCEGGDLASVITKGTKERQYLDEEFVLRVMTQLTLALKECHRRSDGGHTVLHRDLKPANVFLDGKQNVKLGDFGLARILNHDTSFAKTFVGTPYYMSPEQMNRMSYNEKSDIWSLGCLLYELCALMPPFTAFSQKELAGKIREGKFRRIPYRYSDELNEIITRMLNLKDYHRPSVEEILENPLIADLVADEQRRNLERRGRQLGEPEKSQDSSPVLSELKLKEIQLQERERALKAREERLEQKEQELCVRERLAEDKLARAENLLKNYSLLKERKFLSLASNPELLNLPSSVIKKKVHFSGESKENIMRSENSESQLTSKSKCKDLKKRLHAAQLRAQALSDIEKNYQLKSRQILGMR

[2] = molecular target: T1, Nek2; experiment: Filter assay of Nek2 kinase activity; type: biochemical
[3] = molecular target: Nek6 (Homo sapiens, UniProt Q9HC98); experiment: Kinase specificity assay; type: biochemical
Chain of Nek6 (Q9HC98 whole entry, species assumed): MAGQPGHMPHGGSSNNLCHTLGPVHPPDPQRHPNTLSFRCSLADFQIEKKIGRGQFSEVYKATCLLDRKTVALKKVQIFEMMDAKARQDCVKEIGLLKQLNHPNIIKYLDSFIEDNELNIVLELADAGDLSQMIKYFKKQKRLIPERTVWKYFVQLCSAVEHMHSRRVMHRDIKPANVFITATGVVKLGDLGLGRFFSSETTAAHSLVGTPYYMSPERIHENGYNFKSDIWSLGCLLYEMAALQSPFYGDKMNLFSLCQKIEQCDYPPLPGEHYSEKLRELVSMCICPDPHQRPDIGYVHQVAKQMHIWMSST

[4] = molecular target: Nek7 (Homo sapiens, UniProt Q8TDX7); experiment: Kinase specificity assay; type: biochemical
Chain of Nek7 (Q8TDX7 whole entry, species assumed): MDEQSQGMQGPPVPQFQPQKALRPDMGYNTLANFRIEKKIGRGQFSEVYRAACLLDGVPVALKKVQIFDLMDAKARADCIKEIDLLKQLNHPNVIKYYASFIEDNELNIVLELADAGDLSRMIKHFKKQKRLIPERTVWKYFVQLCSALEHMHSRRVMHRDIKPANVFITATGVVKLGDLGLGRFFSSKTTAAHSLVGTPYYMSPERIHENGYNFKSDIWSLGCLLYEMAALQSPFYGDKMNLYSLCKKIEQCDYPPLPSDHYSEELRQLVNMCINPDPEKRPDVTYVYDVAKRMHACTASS

[5] = molecular target: T2, Aurora A (Homo sapiens, UniProt O14965); experiment: Kinase specificity assay; type: biochemical
T2 sequence (O14965 1-403): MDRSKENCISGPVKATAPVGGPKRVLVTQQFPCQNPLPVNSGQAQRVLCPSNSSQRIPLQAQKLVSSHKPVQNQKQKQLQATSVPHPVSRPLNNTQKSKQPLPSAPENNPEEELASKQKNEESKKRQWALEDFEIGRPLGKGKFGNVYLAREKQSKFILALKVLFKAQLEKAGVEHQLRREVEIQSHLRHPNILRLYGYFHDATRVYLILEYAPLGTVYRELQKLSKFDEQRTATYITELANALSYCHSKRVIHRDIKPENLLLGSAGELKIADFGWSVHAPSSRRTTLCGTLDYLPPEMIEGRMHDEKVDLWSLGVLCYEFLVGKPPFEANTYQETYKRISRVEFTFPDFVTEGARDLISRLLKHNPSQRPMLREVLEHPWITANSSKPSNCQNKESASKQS

[6] = molecular target: Cdk1/Cyclin B (Homo sapiens, UniProt P06493); experiment: Kinase specificity assay; type: biochemical
Chain of Cdk1/Cyclin B (P14635 whole entry): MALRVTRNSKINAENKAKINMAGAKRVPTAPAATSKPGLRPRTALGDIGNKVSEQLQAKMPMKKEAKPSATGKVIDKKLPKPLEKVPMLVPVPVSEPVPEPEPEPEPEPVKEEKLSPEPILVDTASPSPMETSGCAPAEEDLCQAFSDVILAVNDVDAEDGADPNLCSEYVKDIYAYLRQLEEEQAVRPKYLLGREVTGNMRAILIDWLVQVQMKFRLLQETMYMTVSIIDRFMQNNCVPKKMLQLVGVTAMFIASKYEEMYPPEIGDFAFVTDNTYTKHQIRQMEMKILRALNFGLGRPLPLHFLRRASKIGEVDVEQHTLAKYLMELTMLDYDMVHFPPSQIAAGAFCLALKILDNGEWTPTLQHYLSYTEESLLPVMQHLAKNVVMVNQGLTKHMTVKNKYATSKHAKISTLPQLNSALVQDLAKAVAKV
Chain of Cdk1/Cyclin B (P06493 whole entry): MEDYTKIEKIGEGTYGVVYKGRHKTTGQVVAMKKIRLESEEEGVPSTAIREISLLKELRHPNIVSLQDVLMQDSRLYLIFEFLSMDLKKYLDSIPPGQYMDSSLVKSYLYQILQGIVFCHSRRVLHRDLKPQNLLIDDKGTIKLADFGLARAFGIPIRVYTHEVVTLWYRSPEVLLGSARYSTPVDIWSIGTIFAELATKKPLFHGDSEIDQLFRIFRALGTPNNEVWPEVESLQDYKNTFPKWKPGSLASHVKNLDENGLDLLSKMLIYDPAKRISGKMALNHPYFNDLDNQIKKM

[7] = tested on: U2OS cells; experiment: Growth inhibition assay; type: cell-based; conditions: Homo sapiens, 72 h, read-out: Growth inhibition GI50, U2OS
Method in brief: (§1)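 Cells cultured as previously described, seeded at […], then given test compound in DMSO over a concentration range, or DMSO alone (1-2% final), after 24 h. Incubation 72 h.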

[8] = tested on: HeLa cells; experiment: Growth inhibition assay; type: cell-based; conditions: Homo sapiens, 72 h, read-out: Growth inhibition GI50, HeLa
Method in brief: as §1

[9] = tested on: U2OS:GFP-Nek2A cells; experiment: Manual immunofluorescence assay of Nek2A-induced centrosome splitting; type: cell-based, human; conditions: doxycycline-induced cells; 0.5, 5 and 50 μM; 24 hours; γ-tubulin stain
Method in brief: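 Tetracycline-inducible stable U2OS:GFP-Nek2A cells were induced with doxycycline together with test compound (0.5, 5, 50 μM) or DMSO (2%) for 24 h. Cells were fixed and stained for γ-tubulin and DNA for indirect immunofluorescence. The percentage of interphase cells with centrosomes more than 2 μm apart was scored. Three repeat experiments, standard deviations; Student's t-test versus DMSO.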

## O=c1cc(N2CCOCC2)oc2c(-c3ccccc3)cccc12 [LY294002]
[1]
  Nek2 inhibition, FlashPlate (result in words): inactive
[2]
  Nek2 inhibition, filter assay (result in words): inactive

## COC[C@H]1OC(=O)c2coc3c2[C@@]1(C)C1=C(C3=O)[C@@H]2CCC(=O)[C@@]2(C)C[C@H]1OC(C)=O [Wortmannin]
[3]
  IC50: > 400 µM
[4]
  IC50: > 400 µM
[5]
  IC50: > 400 µM
[6]
  IC50: > 400 µM
[7]
  GI50: 23.7 µM
[8]
  GI50: 15 µM

## Oc1ccc(Nc2nc(OCC3CCCCC3)c3[nH]cnc3n2)cc1 [NU6120, 6-cyclohexylmethoxy-2-(4′-hydroxyanilino)purine]
[9]
  Effect on Nek2A-induced centrosome splitting (manual scoring, split >2 μm): had no effect on splitting

## CN[C@@H]1C[C@H]2O[C@@](C)([C@@H]1OC)n1c3ccccc3c3c4c(c5c6ccccc6n2c5c31)C(=O)NC4 [Staurosporine, staurosporine]
[1]; data not shown
  Hill slope of Nek2 inhibition: ~1.0
[1]; read-out: Inhibition of Nek2 activity at 25 μM, entire screen
  inhibition at 25 µM: 59 ± 18%
[1]; read-out: Inhibition of Nek2 activity at 25 μM, typical batch
  inhibition at 25 µM: 61.2 ± 2.4%
